We go through 39 compounds from PubChem BioAssay.

Active and inactive are the calls of the source.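 The calls were made as follows, unless noted: active = calcium signal ratio cut to more than 3 SD under the fully stimulated control mean yet still positive, in both repeats and the primary screen; inactive = the rest.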

Chain of Short transient receptor potential channel 4 (Mus musculus) (Q9QUQ5 whole entry, looked up): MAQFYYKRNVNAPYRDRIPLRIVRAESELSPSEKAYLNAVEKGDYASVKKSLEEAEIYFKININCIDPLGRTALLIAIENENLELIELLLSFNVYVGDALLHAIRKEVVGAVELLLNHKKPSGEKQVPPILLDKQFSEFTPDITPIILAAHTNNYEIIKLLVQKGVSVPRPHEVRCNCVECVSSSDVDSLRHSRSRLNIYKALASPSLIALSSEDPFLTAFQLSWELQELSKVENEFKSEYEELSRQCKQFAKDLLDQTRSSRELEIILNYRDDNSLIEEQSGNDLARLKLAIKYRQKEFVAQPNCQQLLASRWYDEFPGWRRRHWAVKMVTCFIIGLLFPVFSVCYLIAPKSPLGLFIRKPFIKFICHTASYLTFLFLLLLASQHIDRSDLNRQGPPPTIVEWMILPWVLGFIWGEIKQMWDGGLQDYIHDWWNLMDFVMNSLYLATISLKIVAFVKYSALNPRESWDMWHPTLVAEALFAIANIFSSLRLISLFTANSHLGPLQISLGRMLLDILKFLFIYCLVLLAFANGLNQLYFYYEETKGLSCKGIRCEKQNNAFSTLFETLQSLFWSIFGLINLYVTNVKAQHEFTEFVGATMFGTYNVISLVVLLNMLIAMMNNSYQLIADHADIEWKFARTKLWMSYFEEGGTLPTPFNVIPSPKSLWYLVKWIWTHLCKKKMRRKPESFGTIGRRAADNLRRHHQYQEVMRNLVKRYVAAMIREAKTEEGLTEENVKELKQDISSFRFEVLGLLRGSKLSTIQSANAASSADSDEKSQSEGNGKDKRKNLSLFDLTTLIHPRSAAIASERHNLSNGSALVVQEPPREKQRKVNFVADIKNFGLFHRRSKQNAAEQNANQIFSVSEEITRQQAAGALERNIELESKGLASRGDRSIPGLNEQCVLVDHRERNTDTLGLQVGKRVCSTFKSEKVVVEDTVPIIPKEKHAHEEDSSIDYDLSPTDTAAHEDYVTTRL

One assay has as its target Short transient receptor potential channel 4 (Mus musculus) (UniProt Q9QUQ5). The assay can be described thus: blockers of DAMGO-evoked TRPC4 calcium flux – cell-based, Fluo4, HEK293 TRPC4beta/mu-opioid, confirmation (AID 2636;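 active = calcium signal cut by more than 3 SD below the full-agonist control yet still positive, in both repeats and the earlier primary screen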). The settings on record: at 10 µM; stronger effect = higher value. The gist of the method:
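Test system: HEK293 stable line with TRPC4beta plus mu-opioid receptor; Probe or stimulus: DAMGO, mu-opioid agonist, submaximal dose then maximally activating dose; Timing: dye 45 min at room temperature, compound 110 s, submaximal DAMGO 110 s; Technique: kinetic fluorescence of Fluo4 calcium-sensitive dye, calcium influx; Replication: duplicates per compound.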
Consider `CCN1CCN(CCC(=O)Nc2ccccc2OC)CC1`, for which the result was inactive.
Turning to `COc1cc(NC(=O)CSc2ncnc3sc4c(c23)CCC(C)C4)c(C(=O)O)cc1OC` (stereo not drawn), the inhibition is 91% (active).
`Cc1[nH]nc(-c2ccc(O)cc2O)c1-c1nc2ccccc2s1`: the outcome was inactive.
`CC1CCC2C(C1)c1sc(=O)[nH]c1SC2(C)C` (stereo not drawn): the outcome was inactive.

The target is the same in another assay. As to the kind of experiment: blockers of DAMGO-evoked TRPC4 calcium flux – cell-based, second round, Fluo4, HEK293 TRPC4beta/mu-opioid, 1 µM, confirmation (AID 2637). The conditions noted are these: at 1 µM; stronger effect = higher value. The gist of the method:
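Also added: sequential submaximal then maximal DAMGO stimulation; system: TRPC4beta/mu-opioid receptor HEK293 cells; compound: one dose, 1 µM final; signal: kinetic Fluo4 Ca2+ fluorescence reading; benchmarks: ECmax and compound-free wells; repeats: two replicates; times: Fluo4 loading 45 min at room temperature, compound 110 s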
As to `CN(CCCNC(=O)CCCOc1cc(=O)n(C)c2ccccc12)Cc1ccccc1`, the result was inactive.
`CCOc1ccccc1C(=O)NCCc1cnc[nH]1`: the result was inactive.
Same read-out and setting: the same measure for `Cc1ccccc1-n1c(=O)c2c(n3cnnc13)-c1ccccc1CC21CCCCC1`: “inactive”; for `CN(C)S(=O)(=O)N1CCC(CCCC2CCN(S(=O)(=O)N(C)C)CC2)CC1`: “inactive”; for `O=C(Nc1ccnn1C1CCN(Cc2cc3ccccc3[nH]2)CC1)C1CCOC1` (stereo not drawn): “inactive”.
On the same count and under the same terms, the same measure for `C=CCOc1ccc(CN(C)Cc2nc3cc(C(F)(F)F)ccc3c(=O)[nH]2)cc1`: “inactive”; for `Cc1ccc(C(=O)C[n+]2cccc3cc(C)ccc32)cc1`: “inactive”.
On the same count and under the same terms, as for `CN(C)CCCN(C(=O)CCc1ccccc1)c1nc2ccc(F)cc2s1`, the entry is “inactive”; as for `CC(=O)n1cc([C@@H]2C=C(C(=O)NCc3ccccc3)O[C@H](OCc3ccc(CO)cc3)C2)c2ccccc21`, “inactive”; as for `O=C(O)CCCN1C(=O)/C(=C\c2ccc(-c3nc4ccccc4s3)o2)SC1=S`, “inactive”.
For `CCOCCCn1c(=S)[nH]c2cc(C(=O)NCCCN(CC)CC)ccc2c1=O`, the result was inactive.
Regarding `O=C(NCc1ccccc1)c1ccc(S(=O)(=O)Nc2cccc(C(F)(F)F)c2)cc1`, the outcome was inactive.
Same read-out and setting: the same measure for `CCOC(=O)C1CCCN(C(=O)CCCn2nnnc2CN2CCOCC2)C1` (stereo not drawn): “inactive”.
Still for that read-out and setting: the same measure for `COc1cc(OC)c2c(-c3ccccc3)cc(=O)oc2c1C(CCN1CCCCC1)c1ccc(N(C)C)cc1` (stereo not drawn): “inactive”; for `CCCCCCCCCC[n+]1cccc2c3ccccc3ccc21`: “inactive”; for `CC(C)NS(=O)(=O)c1ccc(NC(=O)C(C)Oc2ccc(C(=O)c3ccccc3)cc2)cc1` (stereo not drawn): “inactive”.
On the same count and under the same terms, the same measure for `Cc1ccc(C(=O)NNC(=O)C2CSC3(C)CCC(=O)N23)cc1` (stereo not drawn): “inactive”; for `CCCc1nc2oc3c(NCCCN(C)C)ncnc3c2c2c1CCCC2`: “inactive”.
`CCc1nc2ccccc2n1Cc1ccccc1F`: the outcome was inactive.
Still for that read-out and setting: the same measure for `O=C(Cc1ccccc1)Nc1cccc(NC(=O)c2cccs2)c1`: “inactive”; for `CCCCN(CC)CCCNC(=O)c1cc2cc3ccc(C)cc3nc2o1`: “inactive”.
`O=C1C=CC(=O)N1CCNc1ncc(C(F)(F)F)cc1Cl`: the outcome was inactive.
The same measure, in the same setting: the same measure for `Cc1cc(NC(=O)CSCC(=O)Nc2ccc(Cl)c(C(F)(F)F)c2)no1`: “inactive”; for `Cc1ccc2c(c1)C1CN(C)CCC1N2C(=S)NC(=O)c1ccc(Br)cc1` (stereo not drawn): “inactive”; for `CCc1nc2ccccc2n1Cc1ccc(F)cc1`: “inactive”.
The same measure, in the same setting: the same measure for `CCN(CC)CCSc1nnc2c3ccccc3n(Cc3ccccc3)c2n1`: “inactive”.
Still for that read-out and setting: as for `CCN1C2=NCCCN2c2cc(C)c(C)cc21`, the entry is “inactive”; as for `Cc1cc(C)c2c(=O)n(CC(=O)Nc3cccc(Cl)c3C)sc2n1`, “inactive”; as for `COc1cc(C2(c3ccc(O)c(OC)c3)C(=O)Nc3c(C)cc(Br)cc32)ccc1O`, “inactive”.
As to `COc1ccc(CC2(CO)CCN(C/C=C/c3ccccc3OC)CC2)cc1`, the outcome was inactive.
Still for that read-out and setting: the same measure for `Cc1nn(-c2cc(C(F)(F)F)ccc2Cl)c2nc(C(Cl)(Cl)Cl)[nH]c(=O)c12`: “inactive”; for `Cc1ccc(C(=O)O)cc1N=Cc1cc(Br)cc(Br)c1O`: “inactive”.
Still for that read-out and setting: the same measure for `CCOc1ccc(N=CNc2ccc(OCC)cc2)cc1`: “inactive”; for `CCN(CC)c1ncnc2sc3c(c12)CCC3`: “inactive”; for `COc1ccc(NS(=O)(=O)c2ccc3ccccc3c2)c2ncccc12`: “inactive”.
In the case of `CCN1CCN(CCC(=O)Nc2ccccc2OC)CC1`, the result was inactive.
Turning to `COc1cc(NC(=O)CSc2ncnc3sc4c(c23)CCC(C)C4)c(C(=O)O)cc1OC` (stereo not drawn), the result was inactive.
Still for that read-out and setting: the same measure for `Cc1[nH]nc(-c2ccc(O)cc2O)c1-c1nc2ccccc2s1`: “inactive”; for `CC1CCC2C(C1)c1sc(=O)[nH]c1SC2(C)C` (stereo not drawn): “inactive”.
